From ChEMBL document CHEMBL2440062, “New nucleotide-competitive non-nucleoside inhibitors of terminal deoxynucleotidyl transferase: discovery, characterization, and crystal structure in complex with the target” (J Med Chem, 2013)
Calls of active or inactive are those of the source. No cut-off for these calls is given here.

Each compound was assayed on HeLa (assay: Cytotoxicity against TdT-deficient human HeLa cells assessed as growth inhibition after 24 to 48 hrs by MTT assay).
Assay type: cell-based
Outline: (§1)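 MOLT-4 cells were grown in RPMI-1640 and HeLa cells in DMEM, with 10% FCS at 37 °C. Cells were seeded at 10^5 per well, given 24 h to attach, then exposed to compounds (0.1–100 range) for 24 or 48 h. MTT at 1 mg/mL was added for 2 h at 37 °C, formazan was dissolved in DMSO, and absorbance read at 550 nm versus 0.5% DMSO vehicle. IC50 was obtained by regression, in triplicate.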
`O=C(/C=C/c1cn(Cc2ccc(O)cc2)c2ccccc12)CC(=O)C(=O)O` gave an IC50 of over 40 µM. `C/C=C/Cn1cc(/C=C/C(=O)CC(=O)C(=O)O)c2ccccc21` gave an IC50 of over 40 µM. Compound `O=C(/C=C/c1cc(C(=O)c2cccc(F)c2)c[nH]1)CC(=O)C(=O)O` has an IC50 of over 40 µM. `N#Cc1ccc(Cn2cc(/C=C/C(=O)CC(=O)C(=O)O)c3ccccc32)cc1` showed an IC50 of over 40 µM. Work on `O=C(/C=C/c1cn(-c2ccc(Cl)cc2)c2ccccc12)CC(=O)C(=O)O` yielded an IC50 of over 40 µM.

The compounds below were run on MOLT-4 (assay: Cytotoxicity against human MOLT4 cells overexpressing TdT assessed as growth inhibition after 24 to 48 hrs by MTT assay).
Assay type: functional, cell-based
Outline: as §1
`O=C(/C=C/c1cn(Cc2ccc(O)cc2)c2ccccc12)CC(=O)C(=O)O` was tested, and the IC50 was 20 µM. With `C/C=C/Cn1cc(/C=C/C(=O)CC(=O)C(=O)O)c2ccccc21` the IC50 was over 40 µM. In the case of `O=C(/C=C/c1cc(C(=O)c2cccc(F)c2)c[nH]1)CC(=O)C(=O)O`, the IC50 is reported as over 40 µM. Compound `N#Cc1ccc(Cn2cc(/C=C/C(=O)CC(=O)C(=O)O)c3ccccc32)cc1` has an IC50 of over 40 µM. `O=C(/C=C/c1cn(-c2ccc(Cl)cc2)c2ccccc12)CC(=O)C(=O)O` showed an IC50 of 27 µM.

Organism: Homo sapiens
Test: Binding affinity to human TdT/DNA/dNTP ternary complex
Outline: (§2)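 Association (kon) and dissociation (koff) rates measured for binding to binary enzyme–DNA and ternary enzyme–DNA–dNTP complexes of TdT.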
In the case of `O=C(/C=C/c1cn(Cc2ccc(O)cc2)c2ccccc12)CC(=O)C(=O)O`, the inhibition is reported as “inactive”.

Organism: Homo sapiens
Test: Binding affinity to human TdT/DNA binary complex
Outline: as §2
`O=C(/C=C/c1cn(Cc2ccc(O)cc2)c2ccccc12)CC(=O)C(=O)O` was tested, and the inhibition was “Active”.

These compounds were tested against T1, DNA nucleotidylexotransferase (Homo sapiens, UniProt P04053) (assay: Non-competitive inhibition of human TdT using 3'-OH as substrate).
T1 sequence (P04053 whole entry): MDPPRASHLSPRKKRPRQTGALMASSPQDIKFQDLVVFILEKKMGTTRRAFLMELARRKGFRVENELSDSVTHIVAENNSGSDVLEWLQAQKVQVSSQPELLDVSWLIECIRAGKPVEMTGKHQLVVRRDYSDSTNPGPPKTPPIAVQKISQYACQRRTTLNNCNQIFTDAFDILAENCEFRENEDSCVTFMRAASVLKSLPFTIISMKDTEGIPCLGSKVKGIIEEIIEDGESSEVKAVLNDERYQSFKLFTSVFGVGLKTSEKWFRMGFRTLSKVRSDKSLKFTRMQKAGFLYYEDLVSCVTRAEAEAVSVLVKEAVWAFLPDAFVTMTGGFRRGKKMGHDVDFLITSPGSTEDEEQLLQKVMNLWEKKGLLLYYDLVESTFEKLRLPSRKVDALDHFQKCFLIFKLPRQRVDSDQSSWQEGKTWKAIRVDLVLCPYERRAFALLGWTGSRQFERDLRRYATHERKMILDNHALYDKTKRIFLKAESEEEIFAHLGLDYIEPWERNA
`O=C(/C=C/c1cn(Cc2ccc(O)cc2)c2ccccc12)CC(=O)C(=O)O` showed a Ki of 0.5 µM.

Each compound was assayed against T1, DNA nucleotidylexotransferase (assay: Competitive inhibition of human TdT using TTP as substrate).
Outline: (§3)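 TdT was from Trevigen. TCA-precipitated radioactivity was counted. ID50 came from dose–response fitting. For kinetics, DNA or dNTP was varied at increasing inhibitor, and Ki was obtained via Cheng–Prusoff for a competitive model.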
`O=C(/C=C/c1cn(Cc2ccc(O)cc2)c2ccccc12)CC(=O)C(=O)O` was tested, and the Ki was 0.45 µM.

What follows are compounds tested against DNA polymerase beta (Homo sapiens, UniProt P06746) (assay: Inhibition of human recombinant DNA polymerase beta).
In the case of `O=C(/C=C/c1cn(Cc2ccc(O)cc2)c2ccccc12)CC(=O)C(=O)O`, the IC50 is reported as over 40 µM. `C/C=C/Cn1cc(/C=C/C(=O)CC(=O)C(=O)O)c2ccccc21` gave an IC50 of over 40 µM. `O=C(/C=C/c1cc(C(=O)c2cccc(F)c2)c[nH]1)CC(=O)C(=O)O` was tested, and the IC50 was over 40 µM. With `N#Cc1ccc(Cn2cc(/C=C/C(=O)CC(=O)C(=O)O)c3ccccc32)cc1` the IC50 was 40 µM. Work on `O=C(/C=C/c1cn(-c2ccc(Cl)cc2)c2ccccc12)CC(=O)C(=O)O` yielded an IC50 of over 40 µM.

What follows are compounds tested against T2, DNA polymerase lambda (Homo sapiens) (UniProt Q9UGP5) (assay: Inhibition of human recombinant full length DNA polymerase lambda TdT-like activity using [3H]dNTP as substrate after 10 mins by scintillation counting analysis).
T2 sequence (whole entry): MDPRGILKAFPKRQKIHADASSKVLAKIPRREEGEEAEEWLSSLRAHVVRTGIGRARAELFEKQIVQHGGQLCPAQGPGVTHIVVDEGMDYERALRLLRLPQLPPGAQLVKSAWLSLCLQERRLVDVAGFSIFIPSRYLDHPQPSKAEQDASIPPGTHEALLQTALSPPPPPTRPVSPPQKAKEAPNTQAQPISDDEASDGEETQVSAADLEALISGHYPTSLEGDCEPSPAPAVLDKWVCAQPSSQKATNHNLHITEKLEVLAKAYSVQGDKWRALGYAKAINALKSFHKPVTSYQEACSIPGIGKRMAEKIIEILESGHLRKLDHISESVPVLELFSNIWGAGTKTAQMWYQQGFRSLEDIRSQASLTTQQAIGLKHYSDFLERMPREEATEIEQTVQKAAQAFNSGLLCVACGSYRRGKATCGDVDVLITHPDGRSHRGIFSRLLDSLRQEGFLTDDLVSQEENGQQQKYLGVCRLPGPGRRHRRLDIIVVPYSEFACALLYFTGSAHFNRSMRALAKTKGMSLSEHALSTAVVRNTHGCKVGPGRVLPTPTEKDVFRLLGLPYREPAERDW
Outline: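 Full-length recombinant human pol λ (>90% pure) was tested for template-independent activity. Acid-insoluble radioactivity was counted, and ID50 came from dose–response fitting.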
`O=C(/C=C/c1cn(Cc2ccc(O)cc2)c2ccccc12)CC(=O)C(=O)O` showed an ID50 of over 40 µM. Compound `C/C=C/Cn1cc(/C=C/C(=O)CC(=O)C(=O)O)c2ccccc21` has an ID50 of 5 µM. For `O=C(/C=C/c1cc(C(=O)c2cccc(F)c2)c[nH]1)CC(=O)C(=O)O`, the ID50 was 35 µM. Work on `N#Cc1ccc(Cn2cc(/C=C/C(=O)CC(=O)C(=O)O)c3ccccc32)cc1` yielded an ID50 of 34 µM. With `O=C(/C=C/c1cn(-c2ccc(Cl)cc2)c2ccccc12)CC(=O)C(=O)O` the ID50 was over 40 µM.

What follows are compounds tested against T2, DNA polymerase lambda (Homo sapiens) (assay: Inhibition of human recombinant full length DNA polymerase lambda using [3H]dTTP as substrate and 10 poly(dA)/oligo(dT) as template-primer after 15 mins by scintillation counting analysis).
Outline: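 Recombinant full-length human pol λ at 50 nM was assayed with 0.2 μM poly(dA)/oligo(dT)10:1 (3′-OH ends) and 5 μM [3H]dTTP (5 Ci/mmol). Incubation was 15 min at 37 °C. TCA precipitates were scintillation counted.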
`O=C(/C=C/c1cn(Cc2ccc(O)cc2)c2ccccc12)CC(=O)C(=O)O` gave an ID50 of over 40 µM. With `C/C=C/Cn1cc(/C=C/C(=O)CC(=O)C(=O)O)c2ccccc21` the ID50 was over 40 µM. `O=C(/C=C/c1cc(C(=O)c2cccc(F)c2)c[nH]1)CC(=O)C(=O)O` was tested, and the ID50 was over 40 µM. Work on `N#Cc1ccc(Cn2cc(/C=C/C(=O)CC(=O)C(=O)O)c3ccccc32)cc1` yielded an ID50 of over 40 µM. Work on `O=C(/C=C/c1cn(-c2ccc(Cl)cc2)c2ccccc12)CC(=O)C(=O)O` yielded an ID50 of 9 µM.

What follows are compounds tested against T1, DNA nucleotidylexotransferase (assay: Inhibition of human recombinant TdT using [3H]dNTP as substrate after 10 mins by scintillation counting analysis).
Outline: as §3
For `O=C(/C=C/c1cn(Cc2ccc(O)cc2)c2ccccc12)CC(=O)C(=O)O`, the ID50 was 0.9 µM. Compound `C/C=C/Cn1cc(/C=C/C(=O)CC(=O)C(=O)O)c2ccccc21` has an ID50 of 7.3 µM. Work on `O=C(/C=C/c1cc(C(=O)c2cccc(F)c2)c[nH]1)CC(=O)C(=O)O` yielded an ID50 of 0.78 µM. Compound `N#Cc1ccc(Cn2cc(/C=C/C(=O)CC(=O)C(=O)O)c3ccccc32)cc1` has an ID50 of 1.4 µM. Work on `O=C(/C=C/c1cn(-c2ccc(Cl)cc2)c2ccccc12)CC(=O)C(=O)O` yielded an ID50 of 31 µM.
